Test results published in ChEMBL document CHEMBL3804761, “Synthesis of a stable and orally bioavailable englerin analogue” (Bioorg Med Chem Lett, 2016).

Key:
Format in all cases: functional
HT-29 = test: Growth inhibition of human HT-29 cells assessed as cell growth at 10 uM incubated for 48 hrs by sulforhodamine B assay relative to control; conditions: HT-29, 48 h, read-out: Activity
Outline: (§1)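 Run in the standard NCI 60-cell-line screen. Cells were exposed to drug for two days, and the read-out was sulforhodamine B staining. Compound was tested at a single final concentration of 10 µM in every line, and results are reported as growth percent.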

[1] = Growth inhibition of human SNB19 cells assessed as cell growth at 10 uM incubated for 48 hrs by sulforhodamine B assay relative to control; conditions: SNB-19, 48 h, read-out: Activity; outline: as §1
SK-MEL-2 = test: Growth inhibition of human SK-MEL-2 cells assessed as cell growth at 10 uM incubated for 48 hrs by sulforhodamine B assay relative to control; conditions: SK-MEL-2, 48 h, read-out: Activity; outline: as §1
SK-MEL-5 [2] = test: Growth inhibition of human SK-MEL-5 cells assessed as cell growth at 10 uM incubated for 48 hrs by sulforhodamine B assay relative to control; conditions: SK-MEL-5, 48 h, read-out: Activity; outline: as §1
[3] = Growth inhibition of human OVCAR3 cells assessed as cell growth at 10 uM incubated for 48 hrs by sulforhodamine B assay relative to control; conditions: OVCAR-3, 48 h, read-out: Activity; outline: as §1
[4] = Growth inhibition of human SKOV3 cells assessed as cell growth at 10 uM incubated for 48 hrs by sulforhodamine B assay relative to control; conditions: SK-OV-3, 48 h, read-out: Activity; outline: as §1
[5] = Growth inhibition of human Caki1 cells assessed as cell growth at 10 uM incubated for 48 hrs by sulforhodamine B assay relative to control; conditions: CAKI-1, 48 h, read-out: Activity; outline: as §1
[6] = Growth inhibition of human TK10 cells assessed as cell growth at 10 uM incubated for 48 hrs by sulforhodamine B assay relative to control; conditions: TK-10, 48 h, read-out: Activity
Outline: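 NCI 60-cell line standard protocol, one-dose screen: single final concentration 10 µM, 2-day drug exposure, sulforhodamine B (SRB) endpoint; read-out is growth percent relative to untreated control.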

[7] = Growth inhibition of human PC3 cells assessed as cell growth at 10 uM incubated for 48 hrs by sulforhodamine B assay relative to control; conditions: PC-3, 48 h, read-out: Activity; outline: as §1
[8] = Growth inhibition of human DU145 cells assessed as cell growth at 10 uM incubated for 48 hrs by sulforhodamine B assay relative to control; conditions: DU-145, 48 h, read-out: Activity; outline: as §1
[9] = Growth inhibition of human HL-60(TB) cells incubated for 48 hrs by sulforhodamine B assay; conditions: HL-60, 48 h
Outline: (§2)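 NCI 60-cell-line panel, standard protocol. Cells exposed to compound for two days, growth read by sulforhodamine B staining. Tested at five 10-fold dilutions, top concentration 100 µM, to give dose-response curves.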

[10] = Growth inhibition of human MOLT4 cells incubated for 48 hrs by sulforhodamine B assay; conditions: MOLT-4, 48 h; outline: as §2
[11] = Growth inhibition of human SF539 cells incubated for 48 hrs by sulforhodamine B assay; conditions: SF-539, 48 h; outline: as §2
[12] = Growth inhibition of human SNB19 cells incubated for 48 hrs by sulforhodamine B assay; conditions: SNB-19, 48 h
Outline: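 Tested in the standard NCI 60-cell-line protocol with two-day drug exposure and a sulforhodamine B endpoint. Compounds were first screened at a single final concentration of 10 µM, reported as growth percent. They were then run as five 10-fold dilutions starting from a high concentration of 100 µM to give dose-response curves.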

Malme-3M = test: Growth inhibition of human MALME-3M cells incubated for 48 hrs by sulforhodamine B assay; outline: as §2
SK-MEL-5 [13] = test: Growth inhibition of human SK-MEL-5 cells incubated for 48 hrs by sulforhodamine B assay; conditions: SK-MEL-5, 48 h; outline: as §2
ACHN = test: Growth inhibition of human ACHN cells incubated for 48 hrs by sulforhodamine B assay; outline: as §2
[14] = Growth inhibition of human RXF393 cells incubated for 48 hrs by sulforhodamine B assay; conditions: RXF 393, 48 h
Outline: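 Run in the NCI 60-cell-line protocol, with 2-day drug exposure and sulforhodamine B read-out. Dose-response testing used five 10-fold dilutions starting from a high concentration of 100 µM.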

[15] = Growth inhibition of human DU145 cells incubated for 48 hrs by sulforhodamine B assay; conditions: DU-145, 48 h; outline: as §2
[16] = Growth inhibition of human Hs 578T cells incubated for 48 hrs by sulforhodamine B assay
K562 = test: Growth inhibition of human K562 cells assessed as cell growth at 10 uM incubated for 48 hrs by sulforhodamine B assay relative to control; conditions: K562, 48 h, read-out: Activity; outline: as §1
[17] = Growth inhibition of human MOLT4 cells assessed as cell growth at 10 uM incubated for 48 hrs by sulforhodamine B assay relative to control; conditions: MOLT-4, 48 h, read-out: Activity; outline: as §1
[18] = Growth inhibition of human RPMI8226 cells assessed as cell growth at 10 uM incubated for 48 hrs by sulforhodamine B assay relative to control; conditions: RPMI-8226, 48 h, read-out: Activity; outline: as §1
SR = test: Growth inhibition of human SR cells assessed as cell growth at 10 uM incubated for 48 hrs by sulforhodamine B assay relative to control; conditions: read-out: Activity; outline: as §1
[19] = Growth inhibition of human HOP92 cells assessed as cell growth at 10 uM incubated for 48 hrs by sulforhodamine B assay relative to control; conditions: HOP-92, 48 h, read-out: Activity
Outline: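 Single-dose screen in the NCI 60-cell-line panel at one final concentration of 10 µM. Two-day drug exposure with a sulforhodamine B endpoint. Values are growth percent for each cell line.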

[20] = Growth inhibition of human COLO205 cells assessed as cell growth at 10 uM incubated for 48 hrs by sulforhodamine B assay relative to control; conditions: COLO 205, 48 h, read-out: Activity; outline: as §1
[21] = Growth inhibition of human HCT116 cells assessed as cell growth at 10 uM incubated for 48 hrs by sulforhodamine B assay relative to control; conditions: HCT-116, 48 h, read-out: Activity; outline: as §1
[22] = Growth inhibition of human HCT15 cells assessed as cell growth at 10 uM incubated for 48 hrs by sulforhodamine B assay relative to control; conditions: HCT-15, 48 h, read-out: Activity; outline: as §1
[23] = read-out: pLC50 (the source's name) (converted)

CC(C)[C@@]12C[C@@H](NC(=O)CO)[C@@](C)(O1)[C@@H]1CC[C@@H](C)[C@H]1[C@@H]2OC(=O)/C=C/c1ccccc1
growth at 10 µM (HT-29): 93% | growth at 10 µM [1]: 103% | growth at 10 µM (SK-MEL-2): 101% | growth at 10 µM (SK-MEL-5 [2]): 90.6% | growth at 10 µM [3]: 106% | growth at 10 µM [4]: 101% | growth at 10 µM [5]: 61.1% | growth at 10 µM [6]: 102% | growth at 10 µM [7]: 77.5% | growth at 10 µM [8]: 110% | GI50 [9]: 14.5 µM | CC50 [9, 23]: > 50.1 µM | TGI ([9]; read-out: pTGI (converted)): 37.2 µM | GI50 [10]: 15.8 µM | LC50 [10]: > 50.1 µM | TGI ([10]; read-out: pTGI (converted)): > 50.1 µM | GI50 [11]: 42.7 µM | LC50 [11]: > 50.1 µM | TGI ([11]; read-out: pTGI (converted)): > 50.1 µM | GI50 [12]: 24.5 µM | CC50 [12, 23]: > 50.1 µM | TGI ([12]; read-out: pTGI (converted)): > 50.1 µM | GI50 (Malme-3M): 20.9 µM | LC50 (Malme-3M): > 50.1 µM | TGI (Malme-3M; read-out: pTGI (converted)): > 50.1 µM | GI50 (SK-MEL-5 [13]): 12.9 µM | LC50 (SK-MEL-5 [13]): > 50.1 µM | TGI (SK-MEL-5 [13]; read-out: pTGI (converted)): 42.7 µM | GI50 (ACHN): 3.98 µM | LC50 (concentration killing 50% of cells) (ACHN): > 50.1 µM | TGI (ACHN; read-out: pTGI (converted)): 35.5 µM | GI50 [14]: 2.09 µM | CC50 [14, 23]: > 50.1 µM | TGI ([14]; read-out: pTGI (converted)): 24.5 µM | GI50 [15]: 25.1 µM | CC50 [15, 23]: > 50.1 µM | TGI ([15]; read-out: pTGI (converted)): > 50.1 µM | GI50 ([16]; read-out: GI50): 0.832 µM | GI50 ([16]; read-out: pGI50 (converted)): 0.832 µM | CC50 [16, 23]: > 50.1 µM | TGI ([16]; read-out: pTGI (converted)): 3.39 µM | growth at 10 µM (K562): 86.6% | growth at 10 µM [17]: 76% | growth at 10 µM [18]: 90.6% | growth at 10 µM (SR): 79.1% | growth at 10 µM [19]: 88.6% | growth at 10 µM [20]: 96.4% | growth at 10 µM [21]: 85.8% | growth at 10 µM [22]: 108%
